Test results taken from ChEMBL document CHEMBL1153726, “Synthesis and anticancer activity of sclerophytin-inspired hydroisobenzofurans” (Bioorg Med Chem Lett, 2009).

Experiments:
Assay type in all cases: functional
[1] = tested on: HL-60(TB); experiment: Growth inhibition of human HL-60(TB) cells at 10 nM after 96 hrs by MTT assay; set-up: scale not given: the % may be the effect or the level left
[2] = tested on: SN12C; experiment: Growth inhibition of human SN12C cells at 1 nM after 96 hrs by MTT assay; set-up: scale not given: the % may be the effect or the level left
[3] = tested on: U-251; experiment: Growth inhibition of human U251 cells at 1 nM after 96 hrs by MTT assay; set-up: scale not given: the % may be the effect or the level left
[4] = tested on: SF-539; experiment: Growth inhibition of human SF539 cells at 1 nM after 96 hrs by MTT assay; set-up: scale not given: the % may be the effect or the level left
[5] = tested on: SW-620; experiment: Growth inhibition of human SW620 cells at 1 nM after 96 hrs by MTT assay; set-up: scale not given: the % may be the effect or the level left
[6] = tested on: NCI-H23; experiment: Growth inhibition of human NCI-H23 cells at 1 nM after 96 hrs by MTT assay; set-up: scale not given: the % may be the effect or the level left
[7] = tested on: HL-60(TB); experiment: Growth inhibition of human HL-60(TB) cells at 1 nM after 96 hrs by MTT assay; set-up: scale not given: the % may be the effect or the level left
[8] = tested on: OVCAR-3; experiment: Growth inhibition of human OVCAR-3 cells at 10 uM after 96 hrs by MTT assay; set-up: scale not given: the % may be the effect or the level left
[9] = tested on: SW-620; experiment: Growth inhibition of human SW620 cells at 10 uM after 96 hrs by MTT assay; set-up: scale not given: the % may be the effect or the level left
[10] = tested on: NCI-H322M; experiment: Growth inhibition of human NCI-H322M cells at 10 uM after 96 hrs by MTT assay; set-up: scale not given: the % may be the effect or the level left
[11] = tested on: A549; experiment: Growth inhibition of human A549 cells at 10 uM after 96 hrs by MTT assay; set-up: scale not given: the % may be the effect or the level left
[12] = tested on: U-251; experiment: Growth inhibition of human U251 cells at 10 nM after 96 hrs by MTT assay; set-up: scale not given: the % may be the effect or the level left
[13] = tested on: SF-268; experiment: Growth inhibition of human SF268 cells at 10 nM after 96 hrs by MTT assay; set-up: scale not given: the % may be the effect or the level left
[14] = tested on: UACC-257; experiment: Growth inhibition of human UACC257 cells after 96 hrs by MTT assay; settings: UACC-257, 96 h
Method in brief: (§1)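 Tested in the NCI 60-cell-line panel in five-dose format; GI50 and LC50 values reported for each cell line.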

[15] = tested on: UACC-62; experiment: Growth inhibition of human UACC62 cells after 96 hrs by MTT assay; settings: UACC-62, 96 h; method in brief: as §1
[16] = tested on: A498; experiment: Growth inhibition of human A498 cells after 96 hrs by MTT assay; settings: A498, 96 h
[17] = tested on: RXF 393; experiment: Growth inhibition of human RXF393 cells after 96 hrs by MTT assay; settings: RXF 393, 96 h; method in brief: as §1
[18] = tested on: CAKI-1; experiment: Growth inhibition of human Caki1 cells at 10 uM after 96 hrs by MTT assay; set-up: scale not given: the % may be the effect or the level left
[19] = tested on: K562; experiment: Growth inhibition of human K562 cells at 10 nM after 96 hrs by MTT assay; set-up: scale not given: the % may be the effect or the level left
[20] = tested on: NCI-H23; experiment: Growth inhibition of human NCI-H23 cells after 96 hrs by MTT assay; settings: NCI-H23, 96 h
Method in brief: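 Run in the NCI 60 human tumour cell line panel as a five-dose assay. GI50 and LC50 were reported for each cell line.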

[21] = tested on: HL-60(TB); experiment: Growth inhibition of human HL-60(TB) cells after 96 hrs by MTT assay; settings: HL-60, 96 h
[22] = tested on: BT-549; experiment: Growth inhibition of human BT549 cells at 1 uM after 96 hrs by MTT assay; set-up: scale not given: the % may be the effect or the level left
[23] = tested on: 786-0; experiment: Growth inhibition of human 786-0 cells at 1 uM after 96 hrs by MTT assay; set-up: scale not given: the % may be the effect or the level left
[24] = tested on: OVCAR-8; experiment: Growth inhibition of human OVCAR8 cells at 1 uM after 96 hrs by MTT assay; set-up: scale not given: the % may be the effect or the level left
[25] = tested on: T47D; experiment: Growth inhibition of human T47D cells at 100 nM after 96 hrs by MTT assay; set-up: scale not given: the % may be the effect or the level left
[26] = tested on: DU-145; experiment: Growth inhibition of human DU145 cells at 100 nM after 96 hrs by MTT assay; set-up: scale not given: the % may be the effect or the level left
[27] = tested on: IGROV-1; experiment: Growth inhibition of human IGROV1 cells at 100 nM after 96 hrs by MTT assay; set-up: scale not given: the % may be the effect or the level left
[28] = tested on: SNB-19; experiment: Growth inhibition of human SNB19 cells at 100 nM after 96 hrs by MTT assay; set-up: scale not given: the % may be the effect or the level left
[29] = tested on: T47D; experiment: Growth inhibition of human T47D cells at 10 nM after 96 hrs by MTT assay; set-up: scale not given: the % may be the effect or the level left
[30] = tested on: UO-31; experiment: Growth inhibition of human UO31 cells at 10 nM after 96 hrs by MTT assay; set-up: scale not given: the % may be the effect or the level left
[31] = tested on: SN12C; experiment: Growth inhibition of human SN12C cells at 10 nM after 96 hrs by MTT assay; set-up: scale not given: the % may be the effect or the level left
[32] = tested on: 786-0; experiment: Growth inhibition of human 786-0 cells at 10 nM after 96 hrs by MTT assay; set-up: scale not given: the % may be the effect or the level left
[33] = tested on: UACC-62; experiment: Growth inhibition of human UACC62 cells at 10 nM after 96 hrs by MTT assay; set-up: scale not given: the % may be the effect or the level left
[34] = tested on: SF-539; experiment: Growth inhibition of human SF539 cells at 10 nM after 96 hrs by MTT assay; set-up: scale not given: the % may be the effect or the level left
[35] = tested on: NCI-H322M; experiment: Growth inhibition of human NCI-H322M cells at 10 nM after 96 hrs by MTT assay; set-up: scale not given: the % may be the effect or the level left
[36] = tested on: HOP-62; experiment: Growth inhibition of human HOP62 cells at 10 nM after 96 hrs by MTT assay; set-up: scale not given: the % may be the effect or the level left
[37] = tested on: IGROV-1; experiment: Growth inhibition of human IGROV1 cells at 1 uM after 96 hrs by MTT assay; set-up: scale not given: the % may be the effect or the level left
[38] = tested on: UACC-257; experiment: Growth inhibition of human UACC257 cells at 1 uM after 96 hrs by MTT assay; set-up: scale not given: the % may be the effect or the level left
[39] = tested on: Malme-3M; experiment: Growth inhibition of human MALME-3M cells at 1 uM after 96 hrs by MTT assay; set-up: scale not given: the % may be the effect or the level left
[40] = tested on: SF-539; experiment: Growth inhibition of human SF539 cells at 1 uM after 96 hrs by MTT assay; set-up: scale not given: the % may be the effect or the level left
[41] = tested on: SF-295; experiment: Growth inhibition of human SF295 cells at 1 uM after 96 hrs by MTT assay; set-up: scale not given: the % may be the effect or the level left
[42] = tested on: SF-268; experiment: Growth inhibition of human SF268 cells at 1 uM after 96 hrs by MTT assay; set-up: scale not given: the % may be the effect or the level left
[43] = tested on: NCI-H322M; experiment: Growth inhibition of human NCI-H322M cells at 1 uM after 96 hrs by MTT assay; set-up: scale not given: the % may be the effect or the level left
[44] = read-out: LC50 (the source's name)
[45] = read-out: Log10GI50 (converted)
[46] = read-out: Log10LC50 (converted)

C=C(C)[C@H]1CC=C(C)C2=CO[C@@H](c3ccccc3F)[C@@H]21
Activity [1]: 104% | Activity [2]: 85% | Activity [3]: 98% | Activity [4]: 91% | Activity [5]: 96% | Activity [6]: 98% | Activity [7]: 104% | Activity [8]: 115.72% | Activity [9]: 101.12% | Activity [10]: 120.7% | Activity [11]: 71.63% | Activity [12]: 94% | Activity [13]: 94% | GI50 ([14]; read-out: GI50): 6.71 µM | CC50 [14, 44]: 50.9 µM | GI50 [14, 45]: 6.76 µM | CC50 [14, 46]: 51.3 µM | TGI ([14]; read-out: Log10TGI (converted)): 21.4 µM | TGI ([14]; read-out: TGI): 21.3 µM | GI50 ([15]; read-out: GI50): 3.31 µM | CC50 [15, 44]: 51.5 µM | GI50 [15, 45]: 3.31 µM | CC50 [15, 46]: 51.3 µM | TGI ([15]; read-out: Log10TGI (converted)): 18.2 µM | TGI ([15]; read-out: TGI): 18.3 µM | GI50 ([16]; read-out: GI50): 2340 nM | CC50 [16, 44]: 26.5 µM | GI50 [16, 45]: 2340 nM | CC50 [16, 46]: 26.3 µM | TGI ([16]; read-out: Log10TGI (converted)): 7.08 µM | TGI ([16]; read-out: TGI): 7.07 µM | GI50 ([17]; read-out: GI50): 7 µM | CC50 [17, 44]: 64.7 µM | GI50 [17, 45]: 6.92 µM | CC50 [17, 46]: 64.6 µM | TGI ([17]; read-out: Log10TGI (converted)): 24 µM | TGI ([17]; read-out: TGI): 23.9 µM | Activity [18]: -25% | Activity [19]: 95% | GI50 ([20]; read-out: GI50): 4.88 µM | CC50 [20, 44]: 51.4 µM | GI50 [20, 45]: 4.9 µM | CC50 [20, 46]: 51.3 µM | TGI ([20]; read-out: Log10TGI (converted)): 19.5 µM | TGI ([20]; read-out: TGI): 19.4 µM | GI50 ([21]; read-out: GI50): 2080 nM | CC50 [21, 44]: 35.5 µM | GI50 [21, 45]: 2090 nM | CC50 [21, 46]: 35.5 µM | TGI ([21]; read-out: Log10TGI (converted)): 5.01 µM | TGI ([21]; read-out: TGI): 4.97 µM | Activity [22]: -6% | Activity [23]: 48% | Activity [24]: 59% | Activity [25]: 76% | Activity [26]: 87% | Activity [27]: 83% | Activity [28]: 88% | Activity [29]: 89% | Activity [30]: 83% | Activity [31]: 87% | Activity [32]: 92% | Activity [33]: 81% | Activity [34]: 90% | Activity [35]: 84% | Activity [36]: 97% | Activity [37]: 56% | Activity [38]: 44% | Activity [39]: 19% | Activity [40]: 43% | Activity [41]: 30% | Activity [42]: 43% | Activity [43]: 49%
